Measurements collected from several papers.
CDK5 with p35: Cyclin-dependent kinase 5, with p35 (CDK5, Homo sapiens, UniProt Q00535)
CDK5: Cyclin-dependent kinase 5 (CDK5, Homo sapiens, UniProt Q00535)

With `CC(C)(C)c1cc(C=C(C#N)C#N)cc(Br)c1O` the remaining activity was 102% (CDK5 with p35; enzyme activity; inhibitor; 0.5 µM).
The inhibition of `Cn1cc(-c2cc(F)cc(N3CCn4c(cc5c4CCCC5)C3=O)c2CO)cc(Nc2ccc(N3CCN(C4COC4)CC3)cn2)c1=O` is reported as 9% (Cyclin-dependent kinase 5, with p25 (CDK5, Homo sapiens, UniProt Q00535); enzyme activity; inhibitor; 0.1 µM).
With `Nc1ncc(-c2nc(N3CCOCC3)nc(N3CCOCC3)n2)c(C(F)F)n1` the remaining binding was 100% (CDK5; binding; competition with immobilised ligand; 10 µM).
`Cc1nn(C)cc1-c1nc2c(N3CCN(Cc4ccc(Cl)cc4)CC3)c(Cl)cnc2[nH]1` has a remaining binding of 76% (CDK5; binding; competition with immobilised ligand; 1 µM).
The remaining binding of `N#CC1(c2ccccn2)CCN(Cc2cc(C(=O)O)c(=O)n3ccccc23)CC1` is reported as 100% (CDK5; cell-free assay; competition with immobilised ligand; 1 µM).
With `Cn1cc(-c2cccc(N3CCc4c(sc5c4CC(C)(C)C5)C3=O)c2CO)cc(Nc2ccncn2)c1=O` the inhibition was 3% (CDK5 with p35; enzyme activity; inhibitor; 1 µM).
With `Cn1cncc1[C@](O)(COc1ccc(C#N)cc1-c1ccc(OC(F)(F)F)cc1)c1ccc(C#N)cc1` the remaining binding was 92% (CDK5; cell-free assay; competition with immobilised ligand; 1 µM).
`COc1ncccc1-c1cnn2ccc(N3CCN(C(=O)OC(C)C)CC3)nc12` has a remaining binding of 100% (CDK5; binding; competition with immobilised ligand; 1 µM).
